ChEMBL document CHEMBL3272234, “Analgesic agents. 3. New bridged aminotetralins” (1976)
Activity calls are given as the source filed them. The rule behind the calls is not given here.

Columns and labels:
Rattus norvegicus [1] = assay: Analgesic activity in ip dosed Charles River rat by tail flick test; format: functional
In short: (§1)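 Dosed intraperitoneally as aqueous solutions or Tween-80 suspensions to groups of six or ten rats. Doses expressed as mg base/kg. Read-out recorded as the number of rats showing analgesia over the number tested at each dose.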

Rattus norvegicus [2] = species on record: Rattus norvegicus; assay: Analgesic activity in Charles River rat by tail flick test relative to morphine; format: functional
In short: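 Rats (groups of six or ten) dosed ip in aqueous solution or Tween-80 suspension, with doses as mg base/kg. Potency expressed relative to morphine, which was taken as unity. Some estimates were based on two doses.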

Rattus norvegicus [3] = assay: Analgesic activity in Charles River rat at 50 mg/kg, ip by tail flick test; format: functional, organism-based; parameters: dose 50 mg/kg; in short: as §1
Rattus norvegicus [4] = assay: Analgesic activity in po dosed Charles River rat by tail flick test; format: functional
In short: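 Oral dosing of rats, with doses calculated as mg base/kg. Read-out recorded as the number of rats showing analgesia over the number tested.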

Rattus norvegicus [5] = assay: Analgesic activity in Charles River rat at 25 mg/kg, ip by tail flick test; format: functional, organism-based; parameters: dose 25 mg/kg; in short: as §1

SMILES | ED50 (Rattus norvegicus [1]) | Ratio (Rattus norvegicus [2]) | Activity (Rattus norvegicus [3]) | ED50 (Rattus norvegicus [4]) | Activity (Rattus norvegicus [5])
Br.C[C@@]12Cc3ccccc3CC(Cc3ccc(O)cc31)C2N (some centres undefined) | 12.5 mg/kg | 0.35 | – | – | –
CC[C@@]12CC=CCC(Cc3ccc(OC)cc31)[C@@H]2N(C)C.Cl | 50 mg/kg | – | inactive | – | –
C[C@@]12CCCCC(Cc3ccc(OC(=O)C4CC4)cc31)[C@@H]2N.Cl | 5.5 mg/kg | 0.81 | – | 16.5 mg/kg | –
CC[C@@]12Cc3ccccc3CC(Cc3ccc(OC)cc31)C2N.Cl (some centres undefined) | 50 mg/kg | – | – | – | –
CC[C@@]12CC=CCC(Cc3ccc(OC)cc31)[C@@H]2NC.I | 25 mg/kg | – | – | – | –
CC[C@@]12CC=CCC(Cc3ccc(OC)cc31)[C@@H]2N.Cl | 4.2 mg/kg | 1.05 | – | 6.25 mg/kg | –
COc1ccc2c(c1)[C@@]1(C)CC=CCC(C2)[C@@H]1N.Cl | 16.5 mg/kg | 0.27 | – | 6.25 mg/kg | –
CN1CC[C@]23c4c5ccc(O)c4O[C@H]2[C@@H](O)C=C[C@H]3[C@H]1C5 [MORPHINE] | – | 1 | – | – | –
CCC(=O)O[C@](Cc1ccccc1)(c1ccccc1)[C@H](C)CN(C)C [PROPOXYPHENE] | 10.4 mg/kg | – | – | – | –
COc1ccc2c(c1)[C@@]1(C)CCCCCC(C2)[C@@H]1[N+](C)(C)[O-].Cl | 10 mg/kg | 0.44 | – | 16.5 mg/kg | –
COc1ccc2c(c1)[C@@]1(C)Cc3ccccc3CCC(C2)C1N.O=C(O)/C=C/C(=O)O (some centres undefined) | 25 mg/kg | – | – | – | inactive
CC(=O)Oc1ccc2c(c1)[C@@]1(C)CCCCC(C2)[C@@H]1N.Cl | 10 mg/kg | 0.44 | – | 40 mg/kg | –
COc1ccc2c(c1)[C@@]1(C)CC=CCC(C2)[C@@H]1N(C)C.Cl | 50 mg/kg | – | inactive | – | –
COc1ccc2c(c1)[C@@]1(C)Cc3ccccc3CC(C2)C1N.Cl (some centres undefined) | 14.5 mg/kg | 0.31 | – | – | –
Br.C[C@@]12Cc3ccccc3CCC(Cc3ccc(O)cc31)C2N (some centres undefined) | 25 mg/kg | – | – | – | –
Br.C[C@@]12CCCCC(Cc3ccc(O)cc31)[C@@H]2N | 7.4 mg/kg | 0.6 | – | – | –
C[C@@]12CC=CCC(Cc3ccc(O)cc31)[C@@H]2N.Cl | 6.25 mg/kg | 1.26 | – | – | –
CC[C@@]12CC=CCC(Cc3ccc(O)cc31)[C@@H]2N | 1.75 mg/kg | 2.53 | – | 6.25 mg/kg | –
COc1ccc2c(c1)[C@@]1(C)CCCCCC(C2)[C@@H]1N.Cl | 10 mg/kg | 0.44 | – | – | –
